How the values were obtained:
[1] = target: T1, Lysine-specific demethylase 2A (Homo sapiens, UniProt Q9Y2K7); assay: Inhibition of human N-terminal FLAG/Avi-tagged KDM2A (2 to 700 residues) expressed in baculovirus infected Sf9 insect cells using H3(21-44)-K36(Me2)-GK(Biotin)/2-OG as substrate measured after 1 hr by Alphalisa assay
T1 sequence (Q9Y2K7 whole entry): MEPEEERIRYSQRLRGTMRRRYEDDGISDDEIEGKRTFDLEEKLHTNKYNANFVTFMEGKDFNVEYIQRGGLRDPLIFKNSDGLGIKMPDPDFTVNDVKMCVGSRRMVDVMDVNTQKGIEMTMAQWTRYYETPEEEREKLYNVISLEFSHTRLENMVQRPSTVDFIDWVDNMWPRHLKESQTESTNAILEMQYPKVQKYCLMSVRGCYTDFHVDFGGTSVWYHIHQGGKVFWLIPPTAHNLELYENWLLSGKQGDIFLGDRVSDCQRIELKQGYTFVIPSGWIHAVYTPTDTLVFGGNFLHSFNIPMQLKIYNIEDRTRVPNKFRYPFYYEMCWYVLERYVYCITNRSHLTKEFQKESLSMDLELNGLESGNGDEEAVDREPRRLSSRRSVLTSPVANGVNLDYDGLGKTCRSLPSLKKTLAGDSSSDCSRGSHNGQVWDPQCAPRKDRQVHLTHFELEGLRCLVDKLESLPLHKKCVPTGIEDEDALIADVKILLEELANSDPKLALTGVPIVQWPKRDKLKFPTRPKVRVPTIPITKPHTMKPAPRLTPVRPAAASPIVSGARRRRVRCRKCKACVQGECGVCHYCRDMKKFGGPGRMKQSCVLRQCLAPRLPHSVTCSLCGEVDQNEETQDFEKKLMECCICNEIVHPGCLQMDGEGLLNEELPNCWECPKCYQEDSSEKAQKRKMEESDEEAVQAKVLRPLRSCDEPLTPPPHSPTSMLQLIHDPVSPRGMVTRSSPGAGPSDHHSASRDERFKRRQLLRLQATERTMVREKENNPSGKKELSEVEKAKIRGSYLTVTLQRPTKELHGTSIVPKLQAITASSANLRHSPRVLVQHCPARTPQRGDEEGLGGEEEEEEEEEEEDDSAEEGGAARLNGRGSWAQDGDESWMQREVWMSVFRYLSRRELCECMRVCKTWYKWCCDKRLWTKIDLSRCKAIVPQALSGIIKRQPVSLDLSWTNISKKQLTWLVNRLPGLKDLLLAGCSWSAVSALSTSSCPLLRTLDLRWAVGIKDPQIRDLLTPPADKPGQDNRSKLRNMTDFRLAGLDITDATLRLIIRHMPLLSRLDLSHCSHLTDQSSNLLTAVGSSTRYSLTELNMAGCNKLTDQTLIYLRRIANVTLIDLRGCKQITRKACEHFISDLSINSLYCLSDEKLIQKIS
Method in brief: (§1)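 AlphaLISA demethylase assay in 50 mM HEPES pH 7.5, 0.1% BSA, 0.01% Tween 20 with DMSO. Enzyme and inhibitor combined, then peptide plus 2-OG (50 µM), Fe(II) (5 µM) and ascorbate (100 µM) in the added mix; 1 h at room temperature with shaking.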

[2] = target: T2, Lysine-specific demethylase 3A (Homo sapiens) (UniProt Q9Y4C1); assay: Inhibition of human N-terminal FLAG-tagged KDM3A (2 to 1321 residues) expressed in baculovirus infected Sf9 insect cells at 25 uM using H3(1-21)K9(Me1)-GGK(Biotin)/2-OG as substrate measured after 1 hr by Alphalisa assay relative to control; method in brief: as §1
T2 sequence (whole entry): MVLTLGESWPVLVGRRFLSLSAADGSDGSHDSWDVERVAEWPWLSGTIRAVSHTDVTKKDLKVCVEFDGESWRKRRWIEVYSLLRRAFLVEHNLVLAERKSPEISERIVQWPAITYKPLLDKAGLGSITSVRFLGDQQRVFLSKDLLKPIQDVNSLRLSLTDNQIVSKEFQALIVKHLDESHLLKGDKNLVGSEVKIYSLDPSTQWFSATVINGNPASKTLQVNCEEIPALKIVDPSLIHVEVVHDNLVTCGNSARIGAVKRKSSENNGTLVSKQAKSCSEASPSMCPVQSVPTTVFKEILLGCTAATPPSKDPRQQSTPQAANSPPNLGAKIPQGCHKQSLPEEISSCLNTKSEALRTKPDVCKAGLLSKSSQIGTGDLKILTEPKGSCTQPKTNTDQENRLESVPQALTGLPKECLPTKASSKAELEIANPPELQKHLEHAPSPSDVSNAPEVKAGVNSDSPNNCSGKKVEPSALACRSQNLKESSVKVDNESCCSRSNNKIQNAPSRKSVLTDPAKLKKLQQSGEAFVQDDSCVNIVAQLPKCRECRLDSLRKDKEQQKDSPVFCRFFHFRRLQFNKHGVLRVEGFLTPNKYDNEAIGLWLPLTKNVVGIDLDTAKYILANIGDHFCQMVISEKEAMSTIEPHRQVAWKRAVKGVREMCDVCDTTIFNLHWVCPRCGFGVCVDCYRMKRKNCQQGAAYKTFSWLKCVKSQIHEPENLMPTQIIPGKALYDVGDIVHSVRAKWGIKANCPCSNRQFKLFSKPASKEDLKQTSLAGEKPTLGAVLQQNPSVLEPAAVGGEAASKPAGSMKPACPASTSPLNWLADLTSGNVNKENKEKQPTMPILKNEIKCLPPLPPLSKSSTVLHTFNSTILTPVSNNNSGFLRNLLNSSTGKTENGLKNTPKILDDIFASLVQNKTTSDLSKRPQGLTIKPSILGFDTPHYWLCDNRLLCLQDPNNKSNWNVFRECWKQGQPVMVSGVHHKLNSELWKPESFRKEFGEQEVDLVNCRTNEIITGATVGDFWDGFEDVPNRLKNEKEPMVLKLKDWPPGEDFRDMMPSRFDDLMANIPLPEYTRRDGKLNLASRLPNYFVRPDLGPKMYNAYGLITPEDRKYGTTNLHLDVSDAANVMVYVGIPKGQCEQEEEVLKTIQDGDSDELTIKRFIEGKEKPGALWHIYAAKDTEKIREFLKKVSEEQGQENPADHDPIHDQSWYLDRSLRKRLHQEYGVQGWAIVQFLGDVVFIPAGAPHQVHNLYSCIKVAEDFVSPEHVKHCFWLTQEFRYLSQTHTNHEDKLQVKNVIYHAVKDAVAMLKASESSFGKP

[3] = target: Histone lysine demethylase PHF8 (Homo sapiens, UniProt Q9UPP1); assay: Inhibition of human N-terminal FLAG-tagged KDM7B (2 to 525 residues) expressed in baculovirus infected Sf9 insect cells using H3(1-21)K9(Me2)-GGK(Biotin)/2-OG as substrate measured after 1 hr by Alphalisa assay; method in brief: as §1
Histone lysine demethylase PHF8, sequence (Q9UPP1 whole entry, the tested form may be a part): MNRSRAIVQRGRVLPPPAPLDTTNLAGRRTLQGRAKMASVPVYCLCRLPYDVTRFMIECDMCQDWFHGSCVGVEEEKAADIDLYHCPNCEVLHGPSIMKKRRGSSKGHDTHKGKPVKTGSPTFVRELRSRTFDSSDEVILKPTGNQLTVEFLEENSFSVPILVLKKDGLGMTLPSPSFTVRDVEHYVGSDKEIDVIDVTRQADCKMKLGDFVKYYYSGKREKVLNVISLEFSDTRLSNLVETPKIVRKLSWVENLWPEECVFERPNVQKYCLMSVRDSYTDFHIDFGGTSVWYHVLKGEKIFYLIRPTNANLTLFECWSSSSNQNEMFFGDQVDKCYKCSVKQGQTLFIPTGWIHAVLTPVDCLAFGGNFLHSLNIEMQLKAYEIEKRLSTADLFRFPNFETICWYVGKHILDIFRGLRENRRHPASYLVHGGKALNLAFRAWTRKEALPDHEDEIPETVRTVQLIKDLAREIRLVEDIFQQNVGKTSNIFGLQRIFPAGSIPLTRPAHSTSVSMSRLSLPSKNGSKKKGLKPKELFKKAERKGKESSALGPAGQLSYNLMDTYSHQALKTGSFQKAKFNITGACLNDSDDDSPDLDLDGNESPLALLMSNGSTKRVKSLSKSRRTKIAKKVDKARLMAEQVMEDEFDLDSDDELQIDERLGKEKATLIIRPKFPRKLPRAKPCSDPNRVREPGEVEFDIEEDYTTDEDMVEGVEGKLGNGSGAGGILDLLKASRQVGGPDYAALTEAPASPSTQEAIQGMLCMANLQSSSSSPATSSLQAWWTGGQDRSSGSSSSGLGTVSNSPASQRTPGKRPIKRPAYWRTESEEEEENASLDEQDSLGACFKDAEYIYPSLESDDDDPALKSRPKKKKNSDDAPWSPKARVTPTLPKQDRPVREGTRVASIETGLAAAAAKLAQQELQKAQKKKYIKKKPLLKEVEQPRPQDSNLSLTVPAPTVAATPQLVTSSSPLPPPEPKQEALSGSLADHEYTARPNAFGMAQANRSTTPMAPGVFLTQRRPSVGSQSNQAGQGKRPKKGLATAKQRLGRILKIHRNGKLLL

[4] = target: Lysine-specific demethylase 5A (Homo sapiens, UniProt P29375); assay: Potency index, ratio of CPI-455 IC50 to test compound IC50 for human C-terminal FLAG-tagged KDM5A (1 to 1090 residues) expressed in baculovirus infected Sf9 insect cells
Lysine-specific demethylase 5A, sequence (P29375 whole entry, the tested form may be a part): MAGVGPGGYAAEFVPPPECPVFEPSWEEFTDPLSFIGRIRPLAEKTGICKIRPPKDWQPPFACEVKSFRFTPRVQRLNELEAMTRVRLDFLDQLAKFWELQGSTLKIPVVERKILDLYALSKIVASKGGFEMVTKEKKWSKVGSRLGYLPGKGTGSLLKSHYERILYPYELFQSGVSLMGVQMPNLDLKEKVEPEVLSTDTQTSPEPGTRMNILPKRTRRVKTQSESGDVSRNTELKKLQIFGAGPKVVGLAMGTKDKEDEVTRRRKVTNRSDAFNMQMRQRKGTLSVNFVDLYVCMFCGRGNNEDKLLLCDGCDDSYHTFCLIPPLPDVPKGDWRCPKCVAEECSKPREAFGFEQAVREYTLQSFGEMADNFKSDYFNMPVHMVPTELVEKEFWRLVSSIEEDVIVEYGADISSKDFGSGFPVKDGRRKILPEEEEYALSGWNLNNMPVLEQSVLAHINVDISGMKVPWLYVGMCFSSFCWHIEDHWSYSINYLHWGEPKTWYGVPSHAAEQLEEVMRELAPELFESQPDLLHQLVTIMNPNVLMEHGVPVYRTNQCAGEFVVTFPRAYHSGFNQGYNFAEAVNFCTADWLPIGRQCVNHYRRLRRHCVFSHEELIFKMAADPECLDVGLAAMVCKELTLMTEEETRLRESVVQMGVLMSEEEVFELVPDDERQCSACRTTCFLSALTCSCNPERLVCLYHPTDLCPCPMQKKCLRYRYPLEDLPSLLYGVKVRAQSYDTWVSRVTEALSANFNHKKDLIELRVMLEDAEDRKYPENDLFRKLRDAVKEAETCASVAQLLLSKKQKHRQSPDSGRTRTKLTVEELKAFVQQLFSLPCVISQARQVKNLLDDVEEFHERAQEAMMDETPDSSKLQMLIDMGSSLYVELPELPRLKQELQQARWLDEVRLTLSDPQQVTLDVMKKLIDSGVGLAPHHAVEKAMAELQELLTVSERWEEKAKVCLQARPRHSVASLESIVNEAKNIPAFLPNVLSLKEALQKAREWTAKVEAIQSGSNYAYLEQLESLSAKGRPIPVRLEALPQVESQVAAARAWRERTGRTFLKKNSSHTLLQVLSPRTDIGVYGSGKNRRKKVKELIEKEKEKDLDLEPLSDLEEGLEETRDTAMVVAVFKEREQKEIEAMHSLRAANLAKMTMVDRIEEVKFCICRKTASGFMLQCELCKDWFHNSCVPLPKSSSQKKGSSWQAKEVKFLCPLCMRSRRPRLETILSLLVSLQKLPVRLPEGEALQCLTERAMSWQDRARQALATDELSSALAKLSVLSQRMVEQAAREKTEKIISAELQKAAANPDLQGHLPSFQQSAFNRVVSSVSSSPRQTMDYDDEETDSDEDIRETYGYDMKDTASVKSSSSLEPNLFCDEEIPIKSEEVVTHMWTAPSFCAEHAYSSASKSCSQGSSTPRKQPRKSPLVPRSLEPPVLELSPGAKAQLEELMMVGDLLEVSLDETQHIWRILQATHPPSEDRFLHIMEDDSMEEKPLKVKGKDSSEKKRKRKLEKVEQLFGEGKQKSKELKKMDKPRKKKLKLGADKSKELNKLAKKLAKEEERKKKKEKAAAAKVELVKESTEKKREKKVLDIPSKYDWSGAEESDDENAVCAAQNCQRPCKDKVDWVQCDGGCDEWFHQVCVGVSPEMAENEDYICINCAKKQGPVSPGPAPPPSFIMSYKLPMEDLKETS

- IC50 [1]: > 50 µM
- inhibition [2]: 13%
- IC50 [3]: > 50 µM
- Ratio IC50 [4]: 22
SMILES: CCCCCCN(C)Cc1ccc(-c2[nH]c3c(C#N)cnn3c(=O)c2C(C)C)cc1

Reference: ChEMBL document CHEMBL4422684, “Identification of novel lysine demethylase 5-selective inhibitors by inhibitor-based fragment merging strategy” (Bioorg Med Chem, 2019)
